Assay results from different studies.
Each line is one published result; the experiments were not run side by side.
Target: Muscarinic acetylcholine receptor M1 (CHRM1, Homo sapiens, UniProt P11229)
Concentration: 10 µM
One construct used (P11229 1-460): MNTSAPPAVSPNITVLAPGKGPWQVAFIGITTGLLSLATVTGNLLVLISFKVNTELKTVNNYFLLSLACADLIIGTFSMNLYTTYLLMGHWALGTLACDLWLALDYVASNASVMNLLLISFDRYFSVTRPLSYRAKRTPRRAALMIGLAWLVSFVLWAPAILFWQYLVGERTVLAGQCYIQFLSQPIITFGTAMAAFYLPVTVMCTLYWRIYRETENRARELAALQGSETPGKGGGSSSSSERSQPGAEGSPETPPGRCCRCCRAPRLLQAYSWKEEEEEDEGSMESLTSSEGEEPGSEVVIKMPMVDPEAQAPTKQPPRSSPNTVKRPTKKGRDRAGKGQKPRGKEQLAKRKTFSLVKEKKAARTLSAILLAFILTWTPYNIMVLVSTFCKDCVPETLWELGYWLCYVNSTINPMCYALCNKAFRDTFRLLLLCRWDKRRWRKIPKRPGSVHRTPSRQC

Oc1cccc(Nc2nc(-c3ccc(F)cc3F)cs2)c1
inhibition (cell-free assay): -66%

O=C(Nc1ccc(S(=O)(=O)N2CCC(Cl)CC2)cc1)c1ccc([N+](=O)[O-])o1
inhibition (ligand displacement; radioligand): 2%

CCCNc1nc2ccccc2n1Cc1ccc(Cl)cc1
inhibition (ligand displacement): -16.1%

O=C(c1ccc(Cl)cc1)N(Cc1ccccc1)C1CCCCC1
inhibition (cell-free assay): -25.8%

N#Cc1cc(Cn2c(N3CCCC3)nc3ccccc32)ccc1F
inhibition (ligand displacement): -15.5%

CCN(CC)c1ccc(C2Nc3ccc(C(=O)c4ccccc4)cc3NC3=C2C(=O)CC(C)(C)C3)cc1 (centres unmarked)
inhibition (ligand displacement; radioligand): -4%

CCN(Cc1ccccc1C(F)(F)F)C(=O)C1CCN(S(=O)(=O)c2ccc3[nH]ncc3c2)CC1
inhibition (ligand displacement; radioligand): 1%

O=C1N=C(N2CCCCN2)S/C1=C\c1ccc(F)cc1O
inhibition (ligand displacement; radioligand): < 10%
